Each block holds one molecule with its values, some of them ahead of it.
Legend:
Assay type in all cases: physicochemical
[1] = Evaluated for ionization constant (pKa5) by titrations performed in presence of MeOH solvent at a dielectric constant of 56; settings: MeOH cosolvent; read-out: pKa5
How it was run: (§1)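 Potentiometric pH titration. The electrode is calibrated with pH 7.00 phosphate buffer. A blank titration before each set standardizes the electrode by a nonlinear semiempirical equation, and readings are converted to the concentration scale pcH = −log[H+]. Runs use varying amounts of MeOH or EtOH cosolvent, and aqueous pKa values are extrapolated by the Yasuda–Shedlovsky method. Low pKa values (pH < 2) are determined by spectrophotometric titration.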

[2] = Evaluated for ionization constant (pKa5) by titrations performed in presence of MeOH solvent at a dielectric constant of 62; settings: MeOH cosolvent; read-out: pKa5; how it was run: as §1
[3] = Evaluated for ionization constant (pKa3) by titrations performed in absence of cosolvent and at a dielectric constant of 78; settings: no cosolvent; read-out: pKa3
[4] = Evaluated for ionization constant (pKa3) by titrations performed in presence of MeOH solvent at a dielectric constant of 49; settings: MeOH cosolvent; read-out: pKa3
How it was run: (§2)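 pH-metric titration in mixed water/cosolvent media (MeOH or EtOH, depending on the ligand) at several cosolvent proportions, each proportion setting the dielectric constant. Electrode calibrated with pH 7.00 phosphate buffer and standardized after a blank titration by a nonlinear semiempirical fit. Readings were converted to pcH to give concentration-scale constants.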

[5] = Evaluated for ionization constant (pKa3) by titrations performed in presence of MeOH solvent at a dielectric constant of 56; settings: MeOH cosolvent; read-out: pKa3; how it was run: as §2
[6] = Evaluated for ionization constant (pKa3) by titrations performed in presence of MeOH solvent at a dielectric constant of 62; settings: MeOH cosolvent; read-out: pKa3; how it was run: as §2
[7] = Evaluated for ionization constant (pKa3) by titrations performed using the method of Yasuda and Shedlovsky; settings: read-out: pKa3
How it was run: (§3)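 Aqueous constants were extrapolated by the Yasuda–Shedlovsky method from pH-metric titrations run at several MeOH or EtOH cosolvent levels. Electrode calibrated with pH 7.00 phosphate buffer and standardized after a blank titration. Values are expressed on the pcH (-log[H+]) concentration scale.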

[8] = Evaluated for ionization constant (pKa4) by titrations performed in presence of MeOH solvent at a dielectric constant of 49; settings: MeOH cosolvent; read-out: pKa4; how it was run: as §2
[9] = Evaluated for ionization constant (pKa4) by titrations performed in presence of MeOH solvent at a dielectric constant of 56; settings: MeOH cosolvent; read-out: pKa4; how it was run: as §2
[10] = Evaluated for ionization constant (pKa4) by titrations performed in presence of MeOH solvent at a dielectric constant of 62; settings: MeOH cosolvent; read-out: pKa4; how it was run: as §2
[11] = Evaluated for ionization constant (pKa4) by titrations performed in presence of MeOH solvent at a dielectric constant of 78; settings: MeOH cosolvent; read-out: pKa4
[12] = Evaluated for ionization constant (pKa4) by titrations performed using the method of Yasuda and Shedlovsky; settings: read-out: pKa4; how it was run: as §1
[13] = Evaluated for ionization constant (pKa5) by titrations performed in presence of MeOH solvent at a dielectric constant of 49; settings: MeOH cosolvent; read-out: pKa5; how it was run: as §1
[14] = Evaluated for ionization constant (pKa5) by titrations performed using the method of Yasuda and Shedlovsky; settings: read-out: pKa5; how it was run: as §1
[15] = Evaluated for ionization constant (pKa2) by titrations performed in absence of cosolvent and at a dielectric constant of 78; settings: no cosolvent, dielectric constant 78; read-out: pKa2
[16] = Evaluated for ionization constant (pKa2) by titrations performed in presence of MeOH solvent at a dielectric constant of 49; settings: MeOH cosolvent, dielectric constant 49; read-out: pKa2; how it was run: as §2
[17] = Evaluated for ionization constant (pKa2) by titrations performed in presence of MeOH solvent at a dielectric constant of 56; settings: MeOH cosolvent, dielectric constant 56; read-out: pKa2; how it was run: as §2
[18] = Evaluated for ionization constant (pKa2) by titrations performed in presence of MeOH solvent at a dielectric constant of 62; settings: MeOH cosolvent, dielectric constant 62; read-out: pKa2; how it was run: as §2
[19] = Evaluated for ionization constant (pKa2) by titrations performed using method of Yasuda and Shedlovsky; settings: read-out: pKa2; how it was run: as §3
[20] = Partition coefficient (logP) (chloroform)
How it was run: (§4)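 Free-ligand partition coefficients are measured by the pH-metric technique. This uses two linked titrations: a normal aqueous titration, then a two-phase titration in the presence of the partition solvent.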

[21] = Partition coefficient (logP) (cyclohexane); how it was run: as §4
[22] = Partition coefficient (logP); settings: octanol/water; how it was run: as §4
[23] = Evaluated for ionization constant (pKa1) by titrations performed in absence of a cosolvent at a dielectric constant of 78; settings: no cosolvent, dielectric constant 78; read-out: pKa1
[24] = Evaluated for ionization constant (pKa3) by titrations performed in the presence of EtOH and at a dielectric constant of 52; settings: EtOH cosolvent; read-out: pKa3; how it was run: as §2
[25] = Evaluated for ionization constant (pKa3) by titrations performed in the presence of EtOH and at a dielectric constant of 57; settings: EtOH cosolvent; read-out: pKa3; how it was run: as §2
[26] = Evaluated for ionization constant (pKa3) by titrations performed in the presence of EtOH and at a dielectric constant of 63; settings: EtOH cosolvent; read-out: pKa3; how it was run: as §2
[27] = Evaluated for ionization constant (pKa4) by titrations performed in the presence of EtOH and at a dielectric constant of 52; settings: EtOH cosolvent; read-out: pKa4; how it was run: as §2
[28] = Evaluated for ionization constant (pKa4) by titrations performed in the presence of EtOH and at a dielectric constant of 57; settings: EtOH cosolvent; read-out: pKa4; how it was run: as §2
[29] = Evaluated for ionization constant (pKa4) by titrations performed in the presence of EtOH and at a dielectric constant of 63; settings: EtOH cosolvent; read-out: pKa4; how it was run: as §2
[30] = Evaluated for ionization constant (pKa2) by titrations performed in the presence of EtOH and at a dielectric constant of 52; settings: EtOH cosolvent, dielectric constant 52; read-out: pKa2; how it was run: as §2
[31] = Evaluated for ionization constant (pKa2) by titrations performed in the presence of EtOH and at a dielectric constant of 57; settings: EtOH cosolvent, dielectric constant 57; read-out: pKa2; how it was run: as §2
[32] = Evaluated for ionization constant (pKa1) by titrations performed using method of Yasuda and Shedlovsky; settings: read-out: pKa1; how it was run: as §3

- pKa [1]: 0.97
- pKa [2]: 1.15
- pKa [3]: 7.67
- pKa [4]: 7.41
- pKa [5]: 7.48
- pKa [6]: 7.56
- pKa [7]: 7.68
- pKa [8]: 2.94
- pKa [9]: 2.77
- pKa [10]: 2.68
- pKa [11]: 2.61
- pKa [12]: 2.49
- pKa [13]: 0.9
- pKa [14]: 1.3
- pKa [15]: 10.9
- pKa [16]: 12.2
- pKa [17]: 12.1
- pKa [18]: 11.8
- pKa [19]: 11.5
- logP [20]: -0.29
- logP [21]: < -2
- logP [22]: 0.5
- pKa [23]: 12.1
Compound: COC(=O)CN(CCN(CC(=O)[O-])Cc1ccccc1O)Cc1ccccc1O.[Na+]

- pKa [24]: 5.09
- pKa [25]: 5.25
- pKa [26]: 5.45
- pKa [7]: 5.7
- pKa [27]: 1.05
- pKa [28]: 1.21
- pKa [29]: 1.42
- pKa [12]: 1.8
- pKa [30]: 11.8
- pKa [31]: 11.6
- pKa [19]: 10.9
- logP [20]: 3.35
- logP [21]: 3.22
- logP [22]: 3.35
- pKa [32]: 12.2
Compound: CCOC(=O)CN(CCN(CC(=O)OCC)Cc1ccccc1O)Cc1ccccc1O
